The source made the active and inactive calls. The rule behind the calls is not given here.
Experiments:
[1] = test system: Rattus norvegicus; assay: Inhibition of pentagastrin-stimulated acid secretion in intraduodenally dosed perfused Ghosh Schild rat stomach; type: functional; conditions: intraduodenal
Procedure, shortened: (§1)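 Anaesthetised rat with perfused stomach: 37 °C saline at 0.5 mL/min. Effluent titrated to pH 7 with 0.01 N NaOH in 15-min fractions. Secretion driven by continuous iv pentagastrin, 1 µg/kg (1.65 mL/h). Compound given intraduodenally in 2.5 mL/kg volume 60 min after infusion start. Body temperature held at 37.8-38 °C.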

[2] = Inhibition of H+/K+ ATPase in hog gastric mucosa; type: tissue-based, Sus scrofa
Procedure, shortened: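 Hog gastric mucosa H+/K+-ATPase (0.5-1 µg/100 µL, with nigericin 1:1) in 4 mM Pipes/8 mM Tris pH 7.4, 0.25 M sucrose, 1 mM MgCl2, stimulated by 1 mM KCl. Compound 1e-4 to 1e-9 M final from DMSO stocks. Started with 1 mM Na-ATP, 30 min room temperature. Phosphate read by malachite green at 680 nm after 15 min.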

[3] = test system: Gastric gland; assay: Inhibition of acid secretion in rabbit intact gastric glands assessed as […] accumulation; type: functional, tissue-based; conditions: Oryctolagus cuniculus
Procedure, shortened: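 Isolated gastric glands in Krebs-Henseleit with 2 mg/mL rabbit serum albumin and 2 mg/mL glucose. Incubated 30 min at 37 °C, shaking, with 0.125 µM 14C-aminopyrine at pH 7.4, stimulated by 1 mM dibutyryl cAMP, inhibitor 3 nM-100 µM. Stopped by centrifugation. Accumulation taken from pellet/supernatant radioactivity ratio. IC50 from fitted inhibition equation.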

[4] = Dissociation constant, pKa of the compound; type: physicochemical
Procedure, shortened: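 Potentiometric cosolvent titration in 0.15 mol/L KCl, pH 2.0-11.0, 25 °C, methanol as cosolvent in varying portions; titrants 0.5 mol/L KOH and HCl.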

[5] = test system: Rattus norvegicus; assay: Inhibition of pentagastrin-stimulated acid secretion in perfused Ghosh Schild rat stomach at 1 umol/kg, intraduodenal; type: functional; design: scale not given: the % may be the effect or the level left; procedure, shortened: as §1
[6] = Distribution coefficient, log D of the compound; type: physicochemical; conditions: octanol/water
Procedure, shortened: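 Distribution between 1-octanol and aqueous KCl measured by potentiometric titration over pH 2.0-11.0 at 25 °C.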

[7] = test system: Rattus norvegicus; assay: Inhibition of pentagastrin-stimulated acid secretion in perfused Ghosh Schild rat stomach at 3 umol/kg, intraduodenal; type: functional; design: scale not given: the % may be the effect or the level left; procedure, shortened: as §1

Compound	ED50 [1]	pIC50 [2]	IC50 [3]	pKa [4]	Activity [5]	logD [6]	Activity [7]	Activity [3]
Cc1nc2c3c(c(C(=O)N(C)C)cn2c1C)CC[C@@H](c1ccc(F)cc1)O3	0.25 µmol/kg	6.5	158 nM	–	–	–	–	–
Cc1nc2c3c(c(C(=O)N(C)C)cn2c1CO)CC[C@@H](c1ccccc1)O3	5 µmol/kg	5.8	7940 nM	–	–	–	–	–
CC#CC(O)c1c(C)nc2c3c(c(C(=O)N(C)C)cn12)CCC(c1ccccc1)O3 (racemic)	–	< 4	–	5.58	22%	2.5	–	–
Cc1nc2c3c(c(C(=O)Nc4ccccc4)cn2c1C)CCC(c1ccccc1)O3 (racemic)	0.3 µmol/kg	5.5	251 nM	6.59	–	5	–	–
Cc1nc2c3c(c(C(=O)NC4CC4)cn2c1C)CC[C@H](c1ccccc1)O3	–	5.1	2000 nM	–	–	–	40%	–
Cc1nc2c3c(c(C(=O)N(C)C)cn2c1C)CCC(c1ccccc1)O3 (racemic)	0.5 µmol/kg	5.8	501 nM	7.15	–	2.83	–	–
CC(=O)c1c(C)nc2c3c(c(C(=O)N(C)C)cn12)CC[C@@H](c1ccccc1)O3	0.1 µmol/kg	< 4	–	–	–	–	–	inactive
Cc1ccccc1[C@H]1CCc2c(C(=O)N(C)C)cn3c(C)c(C)nc3c2O1	1.3 µmol/kg	6.1	251 nM	–	–	–	–	–
Cc1nc2c3c(c(C(=O)NC4CCC4)cn2c1C)CCC(c1ccccc1)O3 (racemic)	–	5.2	398 nM	6.68	26%	3.76	–	–
CCc1c(C)nc2c3c(c(C(=O)N(C)C)cn12)CC[C@@H](c1ccccc1)O3	1.2 µmol/kg	5.5	1260 nM	–	–	–	–	–
Cc1nc2c3c(c(C(=O)N(C)C)cn2c1Br)CCC(c1ccccc1)O3 (racemic)	1 µmol/kg	4.9	12600 nM	4.68	–	3.2	–	–
CCc1c(C)nc2c3c(c(C(=O)N(C)C)cn12)CCC(c1ccccc1)O3 (racemic)	–	5	2000 nM	6.7	30%	3	–	–
Cc1nc2c3c(c(C(=O)N4CC4)cn2c1C)CCC(c1ccccc1)O3 (racemic)	–	5.3	398 nM	6.63	35%	2.9	–	–
CC(=O)c1c(C)nc2c3c(c(C(=O)N(C)C)cn12)CC[C@H](c1ccccc1)O3	–	< 4	–	–	–	–	31%	inactive
Cc1nc2c3c(c(C(=O)NC4CC4)cn2c1C)CC[C@@H](c1ccccc1)O3	0.25 µmol/kg	5.7	100 nM	–	–	–	–	–
Cc1nc2c3c(c(C(=O)N4CCNCC4)cn2c1C)CCC(c1ccccc1)O3 (racemic)	–	5.3	–	6.44	36%	1.53	–	inactive
CCOC(=O)c1cn2c(C)c(C)nc2c2c1CCC(c1ccccc1)O2 (racemic)	–	6	2510 nM	6.35	34%	4.56	–	–
CC(=O)c1c(C)nc2c3c(c(C(=O)N(C)C)cn12)CCC(c1ccccc1)O3 (racemic)	–	< 4	–	3.73	55%	2.55	–	inactive
Cc1nc2c3c(c(C(N)=O)cn2c1C)CC[C@H](c1ccccc1)O3	–	–	25100 nM	–	–	–	30%	–
CON(C)C(=O)c1cn2c(C)c(C)nc2c2c1CC[C@H](c1ccccc1)O2	–	4.5	–	–	–	–	20%	–
Cc1nc2c3c(c(C(=O)N(C)C)cn2c1C)CC[C@H](c1ccccc1)O3	–	5.4	2510 nM	–	–	–	36%	–
Cc1nc2c3c(c(C(=O)N(C)C)cn2c1C)CCC(c1ccccc1F)O3 (racemic)	–	5.9	631 nM	6.78	73%	2.8	–	–
Cc1nc2c3c(c(C(=O)N4CCCC4)cn2c1C)CCC(c1ccccc1)O3 (racemic)	–	5.8	316 nM	6.73	47%	2.83	–	–
CNC(=O)c1cn2c(C)c(C)nc2c2c1CCC(c1ccccc1)O2 (racemic)	0.6 µmol/kg	5.6	1000 nM	6.74	–	2.8	–	–

Compound	ED50 [1]	pIC50 [2]	IC50 [3]	pKa [4]	Activity [5]	logD [6]	Activity [7]	Activity [3]
CC#CC(=O)c1c(C)nc2c3c(c(C(=O)N(C)C)cn12)CCC(c1ccccc1)O3 (racemic)	–	6.2	–	3.2	43%	3.2	–	inactive
Cc1nc2c3c(c(C(=O)N(C)C)cn2c1C)CC[C@@H](c1ccccc1)O3	0.22 µmol/kg	6.8	200 nM	–	–	–	–	–
Cc1nc2c3c(ccn2c1C)CCC(c1ccccc1)O3 (racemic)	–	6.9	316 nM	7.73	26%	3.5	–	–
Cc1nc2c3c(c(C(=O)N(C)C)cn2c1Br)CC[C@@H](c1ccccc1)O3	1.5 µmol/kg	5	6310 nM	–	–	–	–	–
Cc1ccccc1[C@@H]1CCc2c(C(=O)N(C)C)cn3c(C)c(C)nc3c2O1	0.4 µmol/kg	6.3	251 nM	–	–	–	–	–
Cc1nc2c3c(c(C(=O)N(C)C)cn2c1C)CCC(c1ccc(F)cc1)O3 (racemic)	0.35 µmol/kg	6.2	398 nM	6.74	–	2.78	–	–
Cc1nc2c3c(c(C(=O)N(C)C)cn2c1CN(C)C)CCC(c1ccccc1)O3 (racemic)	–	5	–	4.09	20%	1.8	–	–
Cc1ccccc1C1CCc2c(C(=O)N(C)C)cn3c(C)c(C)nc3c2O1 (racemic)	0.4 µmol/kg	6.2	200 nM	6.74	–	2.76	–	–
Cc1nc2c3c(c(C(=O)N(C)C)cn2c1CO)CC[C@H](c1ccccc1)O3	> 6 µmol/kg	4.2	–	–	–	–	–	inactive
CCOc1ccc(NC(=O)c2cn3c(C)c(C)nc3c3c2CCC(c2ccccc2)O3)cc1 (racemic)	–	> 6	200 nM	6.57	33%	4.3	–	–
Cc1nc2c3c(c(C(=O)N(C)C)cn2c1C)CC[C@H](c1ccc(F)cc1)O3	1.5 µmol/kg	5.7	1000 nM	–	–	–	–	–
Cc1nc2c3c(c(C(=O)NC4CC4)cn2c1C)CCC(c1ccccc1)O3 (racemic)	–	6	1000 nM	6.69	82%	3.22	–	–
Cc1nc2c3c(c(C(=O)N(C)C)cn2c1C)CC[C@@H](c1ccccc1F)O3	0.2 µmol/kg	6.3	79.4 nM	–	–	–	–	–
Cc1nc2c3c(c(C(N)=O)cn2c1C)CCC(c1ccccc1)O3 (racemic)	0.8 µmol/kg	5.9	2510 nM	6.52	–	2.53	–	–
CON(C)C(=O)c1cn2c(C)c(C)nc2c2c1CCC(c1ccccc1)O2 (racemic)	0.4 µmol/kg	5.8	398 nM	6.49	–	2.6	–	–
Cc1nc2c3c(c(C(=O)N(C)C)cn2c1CO)CCC(c1ccccc1)O3 (racemic)	–	5.6	31600 nM	5.86	55%	1.52	–	–
Cc1nc2c3c(c(C4=NCCO4)cn2c1C)CCC(c1ccccc1)O3 (racemic)	2 µmol/kg	6	794 nM	–	–	–	–	–
Cc1nc2c3c(c(C(=O)N4CCC4)cn2c1C)CC[C@@H](c1ccccc1)O3	0.2 µmol/kg	6.4	50.1 nM	–	–	–	–	–
CCN(CC)C(=O)c1cn2c(C)c(C)nc2c2c1CCC(c1ccccc1)O2 (racemic)	–	5.2	794 nM	6.75	23%	3.2	–	–
Cc1nc2c3c(c(C(=O)N4CCC4)cn2c1C)CCC(c1ccccc1)O3 (racemic)	–	6.2	398 nM	6.64	75%	2.6	–	–
Cc1nc2c3c(c(C(=O)N4CCCC4)cn2c1C)CC[C@@H](c1ccccc1)O3	1 µmol/kg	6.4	200 nM	–	–	–	–	–
Cc1nc2c3c(c(C(=O)N(C)C)cn2c1C)CCC(c1cccs1)O3 (racemic)	–	5.3	631 nM	6.64	46%	2.05	–	–
CON(C)C(=O)c1cn2c(C)c(C)nc2c2c1CC[C@@H](c1ccccc1)O2	0.4 µmol/kg	5.6	–	–	–	–	–	–
Cc1nc2c3c(c(C(N)=O)cn2c1C)CC[C@@H](c1ccccc1)O3	1 µmol/kg	–	1580 nM	–	–	–	–	–
